Compound activity: PubChem, several laboratories
CRFBP-R2 agonist = CRF-BP/CRF-R2 complex agonism; HEK293 CRF-R2/CRF-BP, calcium dye fluorescence (FLIPR); percent of saturating CRF peptide response; activation, % at 13.2 µM; 350,000 compounds, 0.46% hits; AID 588473;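 active = activation of at least 50%, plus an integration ratio under a set limit after plate pattern correction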;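 also: plate controls were neutral control wells without compound for no effect and CRF at EC100 for full effect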
V1R ag counter = V1a receptor agonism, counter-screen for OXTR agonists | P37288 | CHO-V1R cells, Fluo-8 calcium fluorescence, agonist mode; 0% DMSO, 100% 3 nM vasopressin | activation, % at 3 µM | 320,000 compounds, 0.25% hits;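 active = activation above the mean activation of all tested compounds plus 3 SD, per screening run, cut at about 20% in these data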;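 also: signal is peak over basal fluorescence ratio across a 100 second FLIPR read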
OXTR agonist = activates the human oxytocin receptor. P30559. activation, % at 3 µM. 320,000 compounds, 0.32% hits. CHO-OTR cells, Fluo-8 calcium fluorescence; normalized: DMSO 0%, oxytocin 100%;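 active = activation above the mean of all tested compounds plus 3 SD, cutoff set per screening run, cut at about 20% in these data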;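 also: peak over basal fluorescence ratio from a 100 s FLIPR kinetic read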
OXTR potentiator = human OXTR potentiation. activation, % at 3 µM. P30559. CHO-OTR cells, Fluo-8 calcium fluorescence, potentiator mode; 0% = oxytocin EC15, 100% = EC100. 320,000 compounds, 0.061% hits. AID 2445;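 active = activation above that plate's cutoff, the mean activation of tested compounds plus 3 SD, cut at about 6.6% in these data, passing the limit was not always enough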;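 also: 100% uses oxytocin at 75 nM as the full agonist control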
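Replication – single well per compound, singlicate · Assay system – CHO cell line stably expressing human OTR · Timing – 6 min pre-incubation, 100 s read · Measure – normalized max/min fluorescence ratio, % activation · Doses – 3.0 µM, one dose · Detection – Fluo-8 calcium dye fluorescence · Probe or stimulus – oxytocin near EC15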
TRPML3 agonist = activates the human TRPML3 channel. Q8TDD5. activation, % at 3 µM. HEK293 TRPML3-YFP, Fluo-8 calcium fluorescence; 100% = the carbachol control signal. AID 1448. 220,000 compounds, 0.29% hits;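 active = activation above its plate's cutoff, the mean activation of the plate's test wells plus 3 SD, cut at about 12% in these data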;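 also: 0% = DMSO only wells and 100% = carbachol wells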
Target sequence (Q8TDD5 whole entry, looked up): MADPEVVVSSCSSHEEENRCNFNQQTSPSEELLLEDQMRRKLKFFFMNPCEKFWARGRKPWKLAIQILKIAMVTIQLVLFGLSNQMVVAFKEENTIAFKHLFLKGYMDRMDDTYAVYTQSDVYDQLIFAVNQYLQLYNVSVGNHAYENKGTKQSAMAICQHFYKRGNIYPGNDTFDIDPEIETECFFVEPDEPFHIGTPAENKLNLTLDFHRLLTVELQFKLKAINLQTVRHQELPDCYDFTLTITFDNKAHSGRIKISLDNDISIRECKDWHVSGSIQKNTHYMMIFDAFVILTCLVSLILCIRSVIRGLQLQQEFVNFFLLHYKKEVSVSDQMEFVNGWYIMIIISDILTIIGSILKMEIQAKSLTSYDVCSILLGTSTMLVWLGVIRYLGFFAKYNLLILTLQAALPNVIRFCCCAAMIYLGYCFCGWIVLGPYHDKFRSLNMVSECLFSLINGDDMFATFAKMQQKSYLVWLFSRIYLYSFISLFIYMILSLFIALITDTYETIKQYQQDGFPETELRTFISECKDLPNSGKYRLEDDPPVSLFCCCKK
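Test system: HEK293 cells stably carrying human TRPML3-YFP; Doses: single dose, 3 µM final nominal compound, 0.3% DMSO final; Schedule: dye loading 1 h 37 °C then 30 min ambient, 125 s read; Technique: Fluo-8 calcium fluorescence; Benchmarks: high control carbachol 87 µM, low control DMSO.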
zfTRPN1 agonist = agonists of zebrafish TRPN1 channel | HEK293 zebrafish TRPN1-YFP, Fluo-8 calcium fluorescence; 100% = response to 87 µM carbachol | activation, % at 3 µM | 220,000 compounds, 0.18% hits;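 active = activation above its plate's cutoff, the mean activation of test wells on that plate plus 3 SD, cut at about 19% in these data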;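 also: 0% = DMSO alone and 100% = 87 µM carbachol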
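Material – zebrafish TRPN1-YFP in HEK293 cells · Doses – 3 µM single point · Schedule – dye 1 h 37 °C plus 30 min RT · Signal – Fluo-8 calcium fluorescence, excitation 470-495 nm, emission 515-575 nm · Read-out – % activation versus carbachol response · Control set – carbachol high, DMSO low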
Numbers without * were called inactive; · = no result given. Most compounds without a hit are left out; they make up all but 0.83% or so of the library.

SMILES | CRFBP-R2 agonist | V1R ag counter | OXTR agonist | OXTR potentiator | TRPML3 agonist | zfTRPN1 agonist
O=S(=O)(NC1CCCCC1N1CCN(c2ccc(F)cc2)CC1)c1ccc(Cl)cc1 (configuration not stated) | 105* | 2 | -2 | -11 | · | ·
COP(=O)(OC)c1nc(-c2ccc([N+](=O)[O-])cc2)oc1N1CCCCC1 | 54* | 6 | 5 | -11 | · | ·
Cc1ccccc1C(=O)NNC(=S)NC(=O)c1cccs1 | 99* | 65* | 36* | -9 | · | ·
O=[N+]([O-])c1ccc(Sc2cccc[n+]2[O-])c2nonc12 | 25 | · | · | · | 14* | 35*
O=P(Nc1ccccc1)(Nc1ccccc1)c1ccccc1 | 1 | · | · | · | · | ·
Cc1ccc(NS(=O)(=O)c2ccc(C(=O)N3CCCC(C(F)(F)F)C3)cc2)cc1 (configuration not stated) | 71* | 49* | 53* | -26 | · | ·
Cn1c2ccccc2c(=O)c2c(=O)n(-c3ccccc3)c(C3CCCCC3)nc21 | -1 | 0 | -2 | -3 | 0 | 0
CC(Oc1cccc(Cl)c1)C(=O)Nc1ccccc1N1CCCC1 (configuration not stated) | -1 | -2 | -2 | -13 | · | ·
C=CCn1c(=O)/c(=C/c2cc(OC)c(OC)c(OC)c2)s/c1=C(/C#N)c1nc2ccccc2n1C | 62* | 4 | -1 | -7 | 1 | 1
O=C(Nc1cc(C(F)(F)F)cc(C(F)(F)F)c1)Nc1cnn(-c2ccc([N+](=O)[O-])cc2)c1C(F)(F)F | 58* | 1 | 0 | -4 | 1 | -2
CC(C)CC(=NNC(=O)c1ccncc1)c1cc(Cl)ccc1O | 150* | · | · | · | · | ·
Cc1cc(C)nc(/N=C(\N)Nc2ccc(S(N)(=O)=O)cc2)n1 | 1 | 0 | 0 | -12 | 1 | 1
CN(C)c1ncc(S(=O)(=O)c2ccc(Cl)cc2)c(-c2ccc(Cl)cc2Cl)n1 | 3 | 1 | -1 | -7 | 1 | 0
CCOC(=O)C(C)(C)N(Cc1cccc(C)c1)S(=O)(=O)c1ccc(Cl)c([N+](=O)[O-])c1 | 1 | 0 | -1 | -13 | 0 | 0
CCCCC/C=C\C/C=C\C/C=C\C/C=C\CCCC(=O)O | · | -1 | -1 | 9.6* | · | ·
COc1ccc(NC(=O)N2CCN(C(=O)c3ccco3)CC2)c(OC)c1 | 1 | 1 | 0 | -1 | · | ·
N#CC1=C(N)Oc2cc(O)c(Cl)cc2C1c1ccccc1F (configuration not stated) | 192* | 18 | 25* | -12 | · | ·
O=C(NC1CCCCC1)c1cccc2c1C(=O)c1ccc(N3CCC(Cc4ccccc4)CC3)cc1S2(=O)=O | 58* | 5 | 6 | -9 | · | ·
CCCC(=O)Nc1ccc(C(=O)NNC(=S)NC(=O)c2cccs2)cc1 | -2 | -1 | -2 | -3 | -1 | -2
Cc1cccc(NC(=O)COC(=O)CSc2ccccc2)c1C | -1 | -1 | -1 | 3 | · | ·
Cc1cc(=O)[nH]c(SCC(=O)/C=C2\N(C)c3ccccc3C2(C)C)n1 | 3 | 7 | 23* | -16 | 5 | 4
Cn1c(=O)c(C(=O)NNC(=O)c2cccc(Cl)c2)c(O)c2ccccc21 | 0 | 0 | 1 | -1 | · | ·
COc1cc2c(cc1OC)C(COc1cc(C)cc(C)c1)N(C(C)=O)CC2 (configuration not stated) | -6 | 0 | 0 | -3 | · | ·
O=[N+]([O-])c1cc(S(=O)(=O)N2CCCCCC2)ccc1Cl | -3 | · | · | · | 22* | -3
C[C@H](CO)N1C[C@H](C)[C@@H](CN(C)CC2CC2)Oc2c(NC(=O)Cc3ccccc3)cccc2C1=O | 0 | 0 | -2 | -6 | · | ·
COc1ccc2nc(C)cc(Nc3ccc(C)cc3)c2c1 | 1 | · | · | · | · | ·
Cc1c(Cc2ccccc2)c(=O)oc2cc(OCC(=O)N3CCC(C(=O)O)CC3)ccc12 | 1 | 0 | 0 | 2 | · | ·
COc1ccc(CNCCc2ccc(Cl)cc2)cc1OCc1ccccc1 | 6 | 17 | 18 | -7 | 1 | 3
CS(=O)(=O)c1ccc(NC(=O)c2cc3c(cc2Cl)N2CCCCCC2=NS3(=O)=O)cc1 | 2 | · | · | · | · | ·
